Consider one compound from ChEMBL document CHEMBL2203264, “Optimization of imidazo[4,5-b]pyridine-based kinase inhibitors: identification of a dual FLT3/Aurora kinase inhibitor as an orally bioavailable preclinical development candidate for the treatment of acute myeloid leukemia” (J Med Chem, 2012).

Each structure is given as a SMILES string. Active and inactive are the calls of the source.

Data set [1] concerns Mus musculus. Put plainly: Toxicity in CrTacNCr-Fox1(nu) athymic mouse assessed as adverse condition at 50 to 100 mg/kg, po administered 10 days post implantation daily for 7 days. More on the design: dose 50-100 mg/kg, route oral. The format is organism-based. The settings on record: in vivo.
Data set [2] relates to MV4-11. Kind of data set: Antitumor activity against human MV4-11 cells xenografted in CrTacNCr-Fox1(nu) athymic mouse assessed as tumor growth inhibition at 100 mg/kg, po bid administered 10 days post implantation daily for 7 days measured after 11 days. The format is functional, organism-based. More on the design: dose 100 mg/kg. The method in brief:
(§1)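 Female adult athymic nude mice implanted subcutaneously with 10^7 FLT3-ITD-positive MV4-11 cells; treatment started 10 days after implantation, once mean tumor volume was at least 100 mm^3. Oral dosing at 50 or 100 mg/kg (n = 5 per group), twice daily for 7 days, then once daily for a further 4 days. Vehicle: 10% DMSO, 20% PEG 400, 5% Tween 80, 65% water. Tumor volume followed to day 60.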

Data set [3] relates to Mus musculus. Kind of data set: Volume of distribution in Balb/C mouse at 5 mg/kg, iv and 5 mg/kg, po. The format is ADME, organism-based. The settings on record: in vivo. In a few lines: (§2)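 Female Balb/C mice given 5 mg/kg po or iv in 10% DMSO, 5% Tween 20 in saline. Killed at 5, 15, 30 min and 1, 2, 4, 6, 24 h; plasma from cardiac blood. Methanol protein precipitation with olomoucine internal standard, then LC-MS (reverse-phase C18, positive ESI MRM).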

A short description of data set [4]: Half life in Balb/C mouse at 5 mg/kg, iv. The format is ADME, organism-based. More on the design: dose 5 mg/kg, route intravenous. The settings on record: in vivo. In a few lines:
as §2

Data set [5] concerns the target Platelet-derived growth factor receptor beta (Homo sapiens) (UniProt P09619). Kind of data set: Inhibition of PDGFRB at 1 uM. The method in brief:
(§3)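 KINOMEScan competition-binding panel of 442 kinases (386 nonmutant) tested at 1 μM. Binding is read as percent of control ligand competition; <10% of control counts as a hit for the S(10) score.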

Data set [6] is described as follows: Clearance in Sprague-Dawley rat at 5 mg/kg, iv. The format is ADME, organism-based. More on the design: dose 5 mg/kg, route intravenous. The conditions noted are these: in vivo. The method in brief:
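Female Sprague–Dawley rats given 5 mg/kg iv in 10% DMSO, 5% Tween 20, 85% saline, 0.3% 1 M HCl. Serial tail vein bleeds at 15 and 30 min and 2, 4, 6, 24 h; plasma protein-precipitated with methanol with olomoucine internal standard; drug quantified by LC–MS (positive ESI MRM). Clearance given as L/h and mL/min/kg.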

In data set [7] the test system is Mus musculus. Put plainly: Inhibition of Stat5 phosphorylation at Y694 in tumor of human MV4-11 cells xenografted CrTacNCr-Fox1(nu) athymic mouse at 50 to 100 mg/kg, po bid for 4 days measured after 2 hrs post final dose. The format is functional, organism-based. In a few lines:
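MV4-11 xenograft-bearing athymic mice dosed orally at 50 or 100 mg/kg twice daily for 4 days, starting 17 days after implantation. Tumors harvested 2 h after the final dose. Western blotting for phospho-histone H3 (S10) and phospho-Stat5 (Y694), with total histone H3, total Stat5 and GAPDH as loading controls.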
Background: In xenograft studies the graft and the host belong to different species.

The test system of data set [8] is Plasma. Kind of data set: Plasma protein binding in mouse. The format is ADME, cell-free.
Data set [9] in a line: Metabolic stability in human liver microsomes assessed as parent compound metabolism after 30 mins by LC-MS analysis. It counts as ADME, Microsome. The settings on record: read-out: Drug metabolism. In a few lines: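 Test compound at 10 μM with pooled mixed-gender human liver microsomes (1 mg/mL protein), NADPH 1 mM, UDPGA 2.5 mM and MgCl2 3 mM in 10 mM PBS at 37 °C for 0 and 30 min. Controls omit NADPH/UDPGA. Compound remaining measured by LC–MS; reported as percent of parent metabolized at 30 min.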
On the technique in general: Liver microsomes are a subcellular fraction often used to study metabolism.

Data set [10] has as its target Tyrosine-protein kinase JAK2 (Homo sapiens) (UniProt O60674). Kind of data set: Inhibition of JAK2 at 1 uM. In a few lines: as §3
Data set [11] deals with MV4-11. Kind of data set: Antitumor activity against human MV4-11 cells xenografted in po dosed CrTacNCr-Fox1(nu) athymic mouse assessed as tumor growth inhibition administered 10 days post implantation twice daily for 7 days. It counts as functional, organism-based. The method in brief: as §1
Data set [12] in a line: Half life in Sprague-Dawley rat at 5 mg/kg, iv. It counts as ADME, organism-based. More on the design: dose 5 mg/kg, route intravenous. The conditions noted are these: in vivo. In a few lines: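 Female Sprague-Dawley rats, 5 mg/kg. Oral vehicle 10% DMSO, 5% Tween 80, 20% PEG400 in water; iv vehicle 10% DMSO, 5% Tween 20, 85% saline, 0.3% 1 M HCl. Serial tail-vein plasma at 15, 30 min and 2, 4, 6, 24 h. Methanol precipitation with olomoucine internal standard, then LC-MS (C18 BEH, positive ESI MRM).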

The target in data set [13] is Voltage-gated inwardly rectifying potassium channel KCNH2 (Homo sapiens, UniProt Q12809). Put plainly: Inhibition of human ERG by whole-cell voltage clamping. In a few lines: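 hERG tail current measured by whole-cell voltage clamp (Cyprotex) to obtain an IC50. Single-point screens were a separate high-throughput cell-based electrophysiology assay at 10 μM, with 0.3% DMSO vehicle and 1 μM cisapride as controls.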

For data set [14], the target named is T1, Cytochrome P450 1A2 (Homo sapiens, UniProt P05177).
T1 sequence (P05177 whole entry): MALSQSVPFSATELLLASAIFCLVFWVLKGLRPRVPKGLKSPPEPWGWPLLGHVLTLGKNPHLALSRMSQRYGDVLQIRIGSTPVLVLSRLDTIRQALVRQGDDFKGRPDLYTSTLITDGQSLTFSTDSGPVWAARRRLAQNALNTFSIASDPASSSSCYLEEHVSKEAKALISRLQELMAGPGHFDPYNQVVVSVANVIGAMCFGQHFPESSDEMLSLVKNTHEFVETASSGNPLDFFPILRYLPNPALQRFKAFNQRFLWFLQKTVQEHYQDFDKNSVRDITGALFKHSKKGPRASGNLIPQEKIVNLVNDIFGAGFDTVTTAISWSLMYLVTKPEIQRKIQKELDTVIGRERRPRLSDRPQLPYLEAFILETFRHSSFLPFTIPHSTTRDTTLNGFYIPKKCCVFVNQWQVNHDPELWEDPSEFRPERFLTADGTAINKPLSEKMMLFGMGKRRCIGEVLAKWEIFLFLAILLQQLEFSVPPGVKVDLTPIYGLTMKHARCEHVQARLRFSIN
Put plainly: Inhibition of human liver microsome CYP1A2 by LC-MS-MS analysis.

Data set [15] concerns the target Proto-oncogene tyrosine-protein kinase receptor Ret (Homo sapiens) (UniProt P07949). Put plainly: Inhibition of RET at 1 uM. The method in brief: as §3

Sequence of Tyrosine-protein kinase JAK2 (Homo sapiens) (O60674 whole entry): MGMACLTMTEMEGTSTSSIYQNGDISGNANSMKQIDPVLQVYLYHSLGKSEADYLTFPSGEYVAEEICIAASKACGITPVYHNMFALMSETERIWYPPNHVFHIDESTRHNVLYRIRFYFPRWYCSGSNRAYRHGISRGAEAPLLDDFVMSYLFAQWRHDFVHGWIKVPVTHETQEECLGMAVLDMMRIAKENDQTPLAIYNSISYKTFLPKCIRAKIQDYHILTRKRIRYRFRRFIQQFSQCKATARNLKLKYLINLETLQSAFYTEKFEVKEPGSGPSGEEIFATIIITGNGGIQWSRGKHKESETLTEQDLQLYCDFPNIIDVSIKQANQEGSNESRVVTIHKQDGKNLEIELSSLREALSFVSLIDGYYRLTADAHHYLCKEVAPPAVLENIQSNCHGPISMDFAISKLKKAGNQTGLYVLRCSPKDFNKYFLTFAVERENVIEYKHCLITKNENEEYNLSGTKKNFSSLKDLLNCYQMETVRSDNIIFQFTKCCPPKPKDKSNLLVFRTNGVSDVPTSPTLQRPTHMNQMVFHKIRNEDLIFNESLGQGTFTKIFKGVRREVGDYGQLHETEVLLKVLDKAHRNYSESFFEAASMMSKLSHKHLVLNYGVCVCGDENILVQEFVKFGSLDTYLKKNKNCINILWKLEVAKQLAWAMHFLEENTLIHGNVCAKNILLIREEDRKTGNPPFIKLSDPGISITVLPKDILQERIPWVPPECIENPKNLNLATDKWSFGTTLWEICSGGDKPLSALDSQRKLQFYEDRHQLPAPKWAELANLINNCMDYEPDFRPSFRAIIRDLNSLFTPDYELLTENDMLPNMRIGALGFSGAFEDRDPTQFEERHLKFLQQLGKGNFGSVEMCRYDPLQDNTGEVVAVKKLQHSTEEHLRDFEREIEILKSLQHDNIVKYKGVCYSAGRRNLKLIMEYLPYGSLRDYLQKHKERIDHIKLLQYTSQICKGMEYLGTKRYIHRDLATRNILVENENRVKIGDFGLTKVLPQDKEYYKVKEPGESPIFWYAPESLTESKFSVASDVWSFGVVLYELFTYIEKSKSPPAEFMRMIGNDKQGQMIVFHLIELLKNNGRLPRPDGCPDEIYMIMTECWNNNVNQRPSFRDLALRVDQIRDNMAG
Sequence of Platelet-derived growth factor receptor beta (Homo sapiens) (P09619 whole entry): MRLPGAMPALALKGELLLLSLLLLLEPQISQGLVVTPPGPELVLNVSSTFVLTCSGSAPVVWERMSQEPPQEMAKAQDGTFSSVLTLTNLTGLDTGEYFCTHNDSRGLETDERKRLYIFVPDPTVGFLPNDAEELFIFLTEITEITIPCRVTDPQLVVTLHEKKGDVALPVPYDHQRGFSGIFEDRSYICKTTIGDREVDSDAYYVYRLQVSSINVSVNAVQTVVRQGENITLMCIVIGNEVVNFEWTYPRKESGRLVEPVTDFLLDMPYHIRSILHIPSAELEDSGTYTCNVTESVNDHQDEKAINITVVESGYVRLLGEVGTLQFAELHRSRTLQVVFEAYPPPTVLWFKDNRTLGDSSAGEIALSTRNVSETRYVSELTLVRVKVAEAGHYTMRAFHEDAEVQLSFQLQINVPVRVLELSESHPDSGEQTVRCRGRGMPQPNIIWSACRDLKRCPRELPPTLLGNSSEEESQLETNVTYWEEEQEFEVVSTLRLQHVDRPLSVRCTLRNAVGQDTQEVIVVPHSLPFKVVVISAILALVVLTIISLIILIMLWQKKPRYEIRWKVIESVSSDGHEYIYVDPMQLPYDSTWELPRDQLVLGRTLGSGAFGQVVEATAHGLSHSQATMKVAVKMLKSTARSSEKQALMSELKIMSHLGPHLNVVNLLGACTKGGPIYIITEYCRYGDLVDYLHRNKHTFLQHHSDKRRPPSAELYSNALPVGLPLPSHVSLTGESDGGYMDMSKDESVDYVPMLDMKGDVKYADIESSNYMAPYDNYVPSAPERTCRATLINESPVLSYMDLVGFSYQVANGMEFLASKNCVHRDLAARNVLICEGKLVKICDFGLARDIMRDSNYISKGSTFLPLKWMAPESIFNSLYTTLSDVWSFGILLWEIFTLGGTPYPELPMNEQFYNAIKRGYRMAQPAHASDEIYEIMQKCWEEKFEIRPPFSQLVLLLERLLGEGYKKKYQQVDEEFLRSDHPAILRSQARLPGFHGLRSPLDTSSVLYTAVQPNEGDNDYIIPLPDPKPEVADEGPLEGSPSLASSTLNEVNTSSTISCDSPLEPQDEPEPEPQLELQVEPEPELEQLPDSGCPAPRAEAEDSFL
Sequence of Voltage-gated inwardly rectifying potassium channel KCNH2 (Q12809 whole entry): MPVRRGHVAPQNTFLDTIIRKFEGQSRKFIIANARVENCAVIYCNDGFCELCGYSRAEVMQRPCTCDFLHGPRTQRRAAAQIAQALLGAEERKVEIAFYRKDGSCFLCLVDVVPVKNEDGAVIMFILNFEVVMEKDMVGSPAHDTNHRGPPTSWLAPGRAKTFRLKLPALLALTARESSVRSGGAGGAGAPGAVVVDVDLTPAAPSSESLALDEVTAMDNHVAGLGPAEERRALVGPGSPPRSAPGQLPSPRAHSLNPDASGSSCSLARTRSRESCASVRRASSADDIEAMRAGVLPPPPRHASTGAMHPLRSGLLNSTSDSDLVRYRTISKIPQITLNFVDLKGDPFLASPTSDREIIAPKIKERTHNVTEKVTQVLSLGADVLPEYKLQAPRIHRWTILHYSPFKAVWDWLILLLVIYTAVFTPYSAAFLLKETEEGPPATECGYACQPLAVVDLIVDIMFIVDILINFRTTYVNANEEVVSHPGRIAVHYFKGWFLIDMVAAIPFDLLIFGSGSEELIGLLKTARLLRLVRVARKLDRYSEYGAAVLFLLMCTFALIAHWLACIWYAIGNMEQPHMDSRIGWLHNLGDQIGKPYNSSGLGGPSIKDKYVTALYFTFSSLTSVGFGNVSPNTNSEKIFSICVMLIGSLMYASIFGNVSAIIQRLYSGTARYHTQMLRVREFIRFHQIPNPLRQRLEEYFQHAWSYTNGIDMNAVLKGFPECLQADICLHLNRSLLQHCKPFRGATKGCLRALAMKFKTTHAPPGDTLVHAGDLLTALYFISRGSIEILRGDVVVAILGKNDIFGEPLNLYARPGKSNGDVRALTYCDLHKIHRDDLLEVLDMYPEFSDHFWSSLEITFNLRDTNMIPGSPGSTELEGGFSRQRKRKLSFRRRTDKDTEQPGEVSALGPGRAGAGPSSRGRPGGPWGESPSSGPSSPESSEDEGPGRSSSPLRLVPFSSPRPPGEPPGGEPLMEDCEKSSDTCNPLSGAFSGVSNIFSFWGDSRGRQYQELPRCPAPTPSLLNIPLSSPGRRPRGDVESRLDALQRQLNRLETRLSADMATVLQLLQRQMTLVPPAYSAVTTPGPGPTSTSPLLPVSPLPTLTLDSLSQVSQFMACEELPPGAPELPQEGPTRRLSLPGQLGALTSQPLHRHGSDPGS
Sequence of Proto-oncogene tyrosine-protein kinase receptor Ret (Homo sapiens) (P07949 whole entry): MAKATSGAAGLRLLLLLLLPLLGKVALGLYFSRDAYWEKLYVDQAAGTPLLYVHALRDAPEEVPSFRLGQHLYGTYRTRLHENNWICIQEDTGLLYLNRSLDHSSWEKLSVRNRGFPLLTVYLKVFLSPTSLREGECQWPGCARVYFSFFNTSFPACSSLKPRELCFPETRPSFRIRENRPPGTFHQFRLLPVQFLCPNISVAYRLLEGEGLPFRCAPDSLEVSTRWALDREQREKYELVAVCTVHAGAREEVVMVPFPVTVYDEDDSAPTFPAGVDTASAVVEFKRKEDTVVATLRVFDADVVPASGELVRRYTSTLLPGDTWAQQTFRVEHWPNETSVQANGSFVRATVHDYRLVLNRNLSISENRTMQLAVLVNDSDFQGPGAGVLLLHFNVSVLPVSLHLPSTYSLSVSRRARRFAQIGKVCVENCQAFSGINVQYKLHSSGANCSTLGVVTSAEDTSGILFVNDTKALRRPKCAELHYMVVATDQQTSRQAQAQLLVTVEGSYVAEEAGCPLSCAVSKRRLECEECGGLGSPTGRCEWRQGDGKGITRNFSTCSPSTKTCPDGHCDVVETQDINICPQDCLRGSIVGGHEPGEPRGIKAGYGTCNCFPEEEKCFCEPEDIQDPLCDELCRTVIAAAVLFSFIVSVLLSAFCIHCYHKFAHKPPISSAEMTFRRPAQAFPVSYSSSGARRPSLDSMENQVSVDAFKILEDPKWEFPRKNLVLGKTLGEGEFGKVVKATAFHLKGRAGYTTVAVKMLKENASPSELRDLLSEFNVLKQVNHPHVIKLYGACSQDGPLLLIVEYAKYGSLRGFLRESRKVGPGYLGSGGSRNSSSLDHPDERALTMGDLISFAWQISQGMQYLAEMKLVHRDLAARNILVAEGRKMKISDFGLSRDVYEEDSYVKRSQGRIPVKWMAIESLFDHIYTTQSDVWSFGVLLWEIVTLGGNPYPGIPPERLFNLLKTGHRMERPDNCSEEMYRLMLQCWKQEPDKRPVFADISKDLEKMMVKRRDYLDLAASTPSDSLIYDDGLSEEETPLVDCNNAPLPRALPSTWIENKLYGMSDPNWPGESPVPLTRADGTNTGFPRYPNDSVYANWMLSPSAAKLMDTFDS

In the case of `Cc1nn(C)cc1-c1nc2c(N3CCN(Cc4ccc(Cl)cc4)CC3)c(Cl)cnc2[nH]1` [MOBINITINIB], the Activity result in [1] is “Non-toxic”. In data set [2], the outcome was Active. The Vd in [3] is 3.3 L/kg. In addition, the half-life is 0.84 h in data set [4] and 4.62 h in [12]. The inhibition in [5] amounted to 4%; in data set [10] it was 1.3%; in [15] it was 1.8%. Moreover, the clearance in data set [6] is 0.95 mL/min. Also, the inhibition result in [7] was “Active”. The same compound gave a PPB in data set [8] of 97.3%. Besides, in data set [9], the metabolised at 0.5 h was found to be 10%. Also, the TGI entry in [11] is “Dose-dependent effect”. The concentration for half-maximal inhibition (IC50) in data set [13] is above 25 µM; in data set [14], above 10 µM.

In general, half-life refers to the time needed for the level to fall by half in the phase considered. High values mean slow decline, low ones rapid decline. As a reminder, the inhibition is the relative decrease from the control value, in per cent. Usually clearance stands for the rate of elimination divided by the concentration. A low value points to a low capacity for elimination. Usually IC50 stands for the concentration needed to halve the response being measured.
